Test results from ChEMBL document CHEMBL1150763, “Discovery of imidazo[1,5-c]imidazol-3-ones: weakly basic, orally active factor Xa inhibitors” (J Med Chem, 2008).

Columns and labels:
physchem = conditions: buffer, pH 7.4
Plasma [1] = assay: Anticoagulant potency in human plasma assessed as concentration required to double the time to clot formation by PT assay; assay type: functional
How it was run: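 Human normal plasma mixed with compound dilutions in DMSO (1.5 µL into 48.5 µL), preincubated 4 min at 37 °C, clotting started with thromboplastin and timed on an automatic coagulometer. Prolongation relative to DMSO; concentration doubling clotting time derived by least-squares regression; mean of duplicates.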

[2] = Basicity, pKa by titration method; assay type: physicochemical
Coagulation factor X = Coagulation factor X (Homo sapiens, UniProt P00742); assay: Inhibition of human factor 10a
Coagulation factor X, sequence (P00742 41-179 limits assumed): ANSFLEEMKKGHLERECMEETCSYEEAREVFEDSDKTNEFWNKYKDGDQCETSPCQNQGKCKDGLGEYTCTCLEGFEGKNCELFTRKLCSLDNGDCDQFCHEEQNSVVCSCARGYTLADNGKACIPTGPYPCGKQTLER
Coagulation factor X, sequence (P00742 235-488 limits assumed): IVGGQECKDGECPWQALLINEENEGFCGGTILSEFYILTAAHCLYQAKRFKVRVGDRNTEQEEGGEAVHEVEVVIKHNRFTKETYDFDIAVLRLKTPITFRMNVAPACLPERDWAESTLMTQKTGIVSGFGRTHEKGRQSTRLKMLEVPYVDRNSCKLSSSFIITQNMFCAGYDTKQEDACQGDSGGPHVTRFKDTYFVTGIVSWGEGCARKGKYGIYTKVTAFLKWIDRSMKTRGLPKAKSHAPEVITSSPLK

Plasma [3] = assay: Anticoagulant potency in mouse plasma assessed as concentration required to double the time to clot formation by PT assay; assay type: functional
CYP3A4 = CYP3A4 (Homo sapiens, UniProt P08684); assay: Inhibition of CYP3A4 expressed in human B-lymphoblastoid cells at 10 uM; assay type: ADME, cell-based
CYP3A4, sequence (P08684 whole entry): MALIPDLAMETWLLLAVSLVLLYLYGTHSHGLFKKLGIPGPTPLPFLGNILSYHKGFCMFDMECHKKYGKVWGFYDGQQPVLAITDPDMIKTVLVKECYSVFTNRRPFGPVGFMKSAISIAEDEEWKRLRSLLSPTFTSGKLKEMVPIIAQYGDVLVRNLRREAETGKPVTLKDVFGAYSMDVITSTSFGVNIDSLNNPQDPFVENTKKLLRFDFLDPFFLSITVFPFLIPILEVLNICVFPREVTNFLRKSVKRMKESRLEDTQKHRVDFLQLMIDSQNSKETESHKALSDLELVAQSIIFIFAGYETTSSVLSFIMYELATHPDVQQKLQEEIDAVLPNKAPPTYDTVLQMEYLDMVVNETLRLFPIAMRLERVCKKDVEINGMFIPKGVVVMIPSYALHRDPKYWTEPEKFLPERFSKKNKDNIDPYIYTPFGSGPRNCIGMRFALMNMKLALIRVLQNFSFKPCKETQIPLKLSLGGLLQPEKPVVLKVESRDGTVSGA
How it was run: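 Recombinant CYP3A4 (10 nM, from CYP3A4-expressing human B-lymphoblastoid cells) incubated with 100 µM testosterone and 10 µM test compound for 30 min at 37 °C; 6β-hydroxytestosterone formation quantified by HPLC-UV.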

Plasma [4] = assay: Anticoagulant activity in mouse plasma assessed as ratio of prothrombin time in drug to untreated control at 30 mg/kg, po; assay type: functional
How it was run: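 Male ICR mice (30-35 g), fasted >12 h, dosed orally at 30 mg/kg as suspension in 0.5% methylcellulose; vehicle controls. Citrated aortic blood drawn 1 h post-dose under pentobarbital anaesthesia, spun 1000g 10 min to platelet-poor plasma. PT on 50 µL plasma preincubated 4 min at 37 °C, started with thromboplastin; clotting time expressed relative to control group (n = 3).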

Cc1ncc(C2CCN(C(=O)CCS(=O)(=O)c3ccc4cc(Cl)ccc4c3)CC2)[nH]1
logD (physchem): 2 | Activity (Plasma [1]): 2.5 µM | pKa [2]: 7.9 | IC50 (Coagulation factor X): 120 nM

Cn1ccnc1C1CCN(C(=O)CCS(=O)(=O)c2ccc3cc(Cl)ccc3c2)CC1
Activity (Plasma [1]): 2.1 µM | IC50 (Coagulation factor X): 56 nM

O=C(CCS(=O)(=O)c1ccc2cc(Cl)ccc2c1)N1CCC(c2cnc3ccccn23)CC1
logD (physchem): 2.5 | Activity (Plasma [1]): 2.2 µM | pKa [2]: 5.9 | IC50 (Coagulation factor X): 12 nM

Cc1nccn1CCCC1CCN(C(=O)CCS(=O)(=O)c2ccc3cc(Cl)ccc3c2)CC1
Activity (Plasma [1]): >10 µM | IC50 (Coagulation factor X): 460 nM

Cc1nccn1CCN1CCN(C(=O)CCS(=O)(=O)c2ccc3cc(Cl)ccc3c2)CC1
Activity (Plasma [1]): 0.99 µM | Activity (Plasma [3]): 2.1 µM | inhibition at 10 µM (CYP3A4): 53% | Ratio (Plasma [4]): 1.1 | IC50 (Coagulation factor X): 54 nM

Cc1nccn1C1CCN(C(=O)CCS(=O)(=O)c2ccc3cc(Cl)ccc3c2)CC1
Activity (Plasma [1]): 0.99 µM | Activity (Plasma [3]): 3.3 µM | inhibition at 10 µM (CYP3A4): 34% | Ratio (Plasma [4]): 1.1 | IC50 (Coagulation factor X): 170 nM

Cc1nc(C)n2c1CN(C1CCN(C(=O)CCS(=O)(=O)c3ccc4cc(Cl)ccc4c3)CC1)C2=O
logD (physchem): 2.5 | Activity (Plasma [1]): 1.2 µM | Activity (Plasma [3]): 2.5 µM | inhibition at 10 µM (CYP3A4): 62% | Ratio (Plasma [4]): 2 | pKa [2]: 5.4 | IC50 (Coagulation factor X): 5.3 nM

Cc1nccn1CC1CCN(C(=O)CCS(=O)(=O)c2ccc3cc(Cl)ccc3c2)CC1
Activity (Plasma [1]): 7.7 µM | IC50 (Coagulation factor X): 910 nM

O=C(CCS(=O)(=O)c1ccc2cc(Cl)ccc2c1)N1CCC(c2cnc3n2CCCC3)CC1
logD (physchem): 2.2 | Activity (Plasma [1]): 0.48 µM | Activity (Plasma [3]): 3 µM | inhibition at 10 µM (CYP3A4): 42% | Ratio (Plasma [4]): 1.1 | pKa [2]: 8.2 | IC50 (Coagulation factor X): 23 nM

Cc1nccn1CCCCC1CCN(C(=O)CCS(=O)(=O)c2ccc3cc(Cl)ccc3c2)CC1
Activity (Plasma [1]): >10 µM | IC50 (Coagulation factor X): 300 nM

O=C(CCS(=O)(=O)c1ccc2cc(Cl)ccc2c1)N1CCN(c2cccc3nc(CO)cn23)CC1
IC50 (Coagulation factor X): 9.7 nM
